Results: PMC11755176 (ACS Omega, 2025)

Legend:
[1] = test system: HCT 116 colorectal cancer cells; settings: cited from earlier work
[2] = test system: nonsmall cell lung cancer cells (A549); test: MTT cytotoxicity assay, A549; type: cell-based; settings: for IC50 A549: MTT assay, 72 h incubation, mean ± SD of three independent experiments; for IC50: Homo sapiens, A549, 72 h, read-out: IC50 A549
Method in brief: (§1)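 Cells kept in DMEM with 10% FBS and 1% penicillin-streptomycin at 37 °C, 5% CO2. Seeding: A549 5 × 10^3, HeLa 1 × 10^3, Vero 2 × 10^3 cells/well. After 16−18 h, medium replaced with graded compound concentrations for 72 h. MTT 0.5 mg/mL for 3 h; formazan dissolved in DMSO; A570 (reference 630 nm). IC50 by nonlinear regression; doxorubicin positive control.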

[3] = test system: NCI-H187 cancer cell line; settings: previously reported; cited from earlier work
HeLa cells = test: Apoptosis analysis; type: cell-based, human; settings: both tested concentrations, Figure 4C,D
[4] = test system: human cervical carcinoma cells (HeLa); test: MTT cytotoxicity assay, HeLa; type: cell-based; settings: 72 h incubation, mean ± SD of three independent experiments
Method in brief: as §1

Vero cells = test: MTT cytotoxicity assay, Vero; type: cell-based; settings: 72 h incubation, mean ± SD of three independent experiments
Method in brief: as §1

A549 cells = test: Apoptosis analysis; type: cell-based; settings: compared to untreated, Figure 4A,B

| SMILES | IC50 A549 [2] | IC50 HeLa [4] | IC50 [2] [µM] | further results |
| --- | --- | --- | --- | --- |
| O=C1C[C@@H](c2ccccc2)Oc2cc(O)cc(O)c21 [Compound 4, pinocembrin] | inactive | – | – | cytotoxic activity (in words) [1]: exhibit cytotoxic activity; IC50 NCI-H187 [3]: inactive; apoptosis induction (in words) (HeLa cells): increased apoptotic cells in a dose-dependent manner |
| O=C1C[C@@H](c2ccccc2)Oc2cc(O)c(Cc3ccccc3O)c(O)c21 [Compound 5, isochamanetin] | inactive | inactive | – | IC50 Vero (Vero cells): inactive |
| O=C1C[C@@H](c2ccccc2)Oc2c(Cc3ccccc3O)c(O)c(Cc3ccccc3O)c(O)c21 [Compound 7, dichamanetin] | – | inactive | 14.9 ± 0.6 | apoptosis induction (in words) (A549 cells): moderate level of apoptosis |
| COc1cccc2c1C(=O)c1c(O)c3c(c(O)c1C2=O)C[C@@](O)(C(=O)CO)C[C@@H]3O[C@H]1C[C@H](N)[C@H](O)[C@H](C)O1 [doxorubicin, reference compound] | – | – | 0.04 | – |
